Data from ChEMBL document CHEMBL1147590, “Synthesis and antitumor activity of s-tetrazine derivatives” (Bioorg Med Chem Lett, 2004).
pIC50: −log10 of the molar value.

Columns and labels:
[1] = system: P388; assay: In vitro rate of inhibition of P388 tumor cell growth at 10E-7 mol/L; format: functional, Mus musculus; conditions: at 0.1 µM
[2] = system: Bel-7402; assay: Rate of inhibition of Bel-7402 tumor cell growth at a concentration of 2.5 uM; format: functional, Homo sapiens
[3] = system: MCF7; assay: Rate of inhibition of MCF-7 tumor cell growth at a concentration of 0.125 uM; format: functional, Homo sapiens
[4] = system: MCF7; assay: Rate of inhibition of MCF-7 tumor cell growth at a concentration of 1.0 uM; format: functional, Homo sapiens
[5] = system: MCF7; assay: Rate of inhibition of MCF-7 tumor cell growth at a concentration of 0.5 uM; format: functional, Homo sapiens
[6] = system: P388; assay: Rate of inhibition of P388 tumor cell growth at a concentration of […] uM; format: functional, Mus musculus
Procedure, shortened: (§1)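 P-388 tumour cell growth inhibition was read out in vitro by the MTT method.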

[7] = system: A549; assay: Rate of inhibition of A-549 tumor cell growth at a concentration of 0.0625 uM; format: functional, Homo sapiens
Procedure, shortened: (§2)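 A-549 tumour cell growth inhibition was measured in vitro by the SRB (sulforhodamine B) method.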

[8] = system: A549; assay: In vitro rate of inhibition of A-549 tumor cell growth at 10E-6 mol/L; format: functional, Homo sapiens; conditions: at 1 µM
[9] = system: P388; assay: Rate of inhibition of P388 tumor cell growth at a concentration of 0.195 uM; format: functional, Mus musculus; procedure, shortened: as §1
[10] = system: MCF7; assay: Inhibitory concentration of compound against MCF-7 cell line; format: functional, cell-based; conditions: Homo sapiens
[11] = system: A549; assay: In vitro rate of inhibition of A-549 tumor cell growth at 10E-4 mol/L; format: functional, Homo sapiens; conditions: at 100 µM
[12] = system: A549; assay: In vitro rate of inhibition of A-549 tumor cell growth at 10E-7 mol/L; format: functional, Homo sapiens; conditions: at 0.1 µM
[13] = system: A549; assay: Inhibitory concentration of compound against A-549 cell line; format: functional, cell-based; conditions: Homo sapiens; procedure, shortened: as §2
[14] = system: A549; assay: In vitro rate of inhibition of A-549 tumor cell growth at 10E-5 mol/L; format: functional, Homo sapiens; conditions: at 10 µM
[15] = system: P388; assay: Rate of inhibition of P388 tumor cell growth at a concentration of 0.781 uM; format: functional, Mus musculus; procedure, shortened: as §1
[16] = system: P388; assay: Rate of inhibition of P388 tumor cell growth at a concentration of 1.563 uM; format: functional, Mus musculus; procedure, shortened: as §1
[17] = system: A549; assay: Rate of inhibition of A-549 tumor cell growth at a concentration of 0.5 uM; format: functional, Homo sapiens; procedure, shortened: as §2
[18] = system: A549; assay: Rate of inhibition of A-549 tumor cell growth at a concentration of 0.25 uM; format: functional, Homo sapiens; procedure, shortened: as §2
[19] = system: P388; assay: Inhibitory concentration of compound against P388 tumor cell growth; format: functional, cell-based; conditions: Mus musculus; procedure, shortened: as §1
[20] = system: Bel-7402; assay: Rate of inhibition of Bel-7402 tumor cell growth at a concentration of 1.25 uM; format: functional, Homo sapiens
[21] = system: A549; assay: Rate of inhibition of A-549 tumor cell growth at a concentration of 0.125 uM; format: functional, Homo sapiens; procedure, shortened: as §2
[22] = system: A549; assay: In vitro rate of inhibition of A-549 tumor cell growth at 10E-8 mol/L; format: functional, Homo sapiens; conditions: at 0.01 µM
[23] = system: P388; assay: In vitro rate of inhibition of P388 tumor cell growth at 10E-6 mol/L; format: functional, Mus musculus; conditions: at 1 µM
[24] = system: P388; assay: In vitro rate of inhibition of P388 tumor cell growth at 10E-4 mol/L; format: functional, Mus musculus; conditions: at 100 µM
[25] = system: P388; assay: In vitro rate of inhibition of P388 tumor cell growth at 10E-8 mol/L; format: functional, Mus musculus; conditions: at 0.01 µM
[26] = system: Bel-7402; assay: Rate of inhibition of Bel-7402 tumor cell growth at a concentration of 0.625 uM; format: functional, Homo sapiens
[27] = system: Bel-7402; assay: Inhibitory concentration of compound against Bel-7402 cell line; format: functional, cell-based; conditions: Homo sapiens
[28] = system: P388; assay: In vitro rate of inhibition of P388 tumor cell growth at 10E-5 mol/L; format: functional, Mus musculus; conditions: at 10 µM
[29] = system: A549; assay: Rate of inhibition of A-549 tumor cell growth at a concentration of 1 uM; format: functional, Homo sapiens; procedure, shortened: as §2
[30] = system: Bel-7402; assay: Rate of inhibition of Bel-7402 tumor cell growth at a concentration of 0.313 uM; format: functional, Homo sapiens
[31] = system: Bel-7402; assay: Rate of inhibition of Bel-7402 tumor cell growth at a concentration of 5.0 uM; format: functional, Homo sapiens
[32] = system: MCF7; assay: Rate of inhibition of MCF-7 tumor cell growth at a concentration of 0.25 uM; format: functional, Homo sapiens
[33] = system: P388; assay: Rate of inhibition of P388 tumor cell growth at a concentration of 3.125 uM; format: functional, Mus musculus; procedure, shortened: as §1

SMILES: CC1=NN(C(=O)Nc2cccc(C)c2)C(C)=NN1C(=O)Nc1cccc(C)c1
- Rate of inhibition [1]: 96.8%
- Rate of inhibition [2]: 89%
- Rate of inhibition [3]: 1.1%
- Rate of inhibition [4]: 71.2%
- Rate of inhibition [5]: 64.3%
- Rate of inhibition [6]: 55.4%
- Rate of inhibition [7]: 0%
- Rate of inhibition [8]: 80.3%
- Rate of inhibition [9]: 2.3%
- pIC50 [10]: 6.30
- Rate of inhibition [11]: 84.8%
- Rate of inhibition [12]: 81.8%
- pIC50 [13]: 6.15
- Rate of inhibition [14]: 83.3%
- Rate of inhibition [15]: 83.1%
- Rate of inhibition [16]: 91.1%
- Rate of inhibition [17]: 36.6%
- Rate of inhibition [18]: 0%
- pIC50 [19]: 6.22
- Rate of inhibition [20]: 77.8%
- Rate of inhibition [21]: 0%
- Rate of inhibition [22]: 80.3%
- Rate of inhibition [23]: 98.4%
- Rate of inhibition [24]: 96.8%
- Rate of inhibition [25]: 96.8%
- Rate of inhibition [26]: 54.2%
- pIC50 [27]: 6.22
- Rate of inhibition [28]: 96.8%
- Rate of inhibition [29]: 93.6%
- Rate of inhibition [30]: 27.4%
- Rate of inhibition [31]: 87.8%
- Rate of inhibition [32]: 35.7%
- Rate of inhibition [33]: 97.3%

SMILES: CC1=NN(C(=O)Nc2ccc(Cl)cc2)C(C)=NN1C(=O)Nc1ccc(Cl)cc1
- Rate of inhibition [1]: 7.4%
- Rate of inhibition [8]: 1.9%
- Rate of inhibition [11]: 53.4%
- Rate of inhibition [12]: 7.4%
- Rate of inhibition [14]: 14.8%
- Rate of inhibition [22]: 0%
- Rate of inhibition [23]: 1.9%
- Rate of inhibition [24]: 50%
- Rate of inhibition [25]: 0%
- Rate of inhibition [28]: 14.8%

SMILES: Clc1ccc(Cc2nnc(Cc3ccc(Cl)cc3)nn2)cc1
- Rate of inhibition [1]: 8.9%
- Rate of inhibition [8]: 13.1%
- Rate of inhibition [11]: 65.8%
- Rate of inhibition [12]: 1.1%
- Rate of inhibition [14]: 57.1%
- Rate of inhibition [22]: 8.7%
- Rate of inhibition [23]: 9.3%
- Rate of inhibition [24]: 58.4%
- Rate of inhibition [25]: 0%
- Rate of inhibition [28]: 29.1%

SMILES: CC1=NNC(C)N=N1 (stereo not drawn)
- Rate of inhibition [1]: 15.9%
- Rate of inhibition [8]: 0%
- Rate of inhibition [11]: 67.7%
- Rate of inhibition [12]: 5.5%
- Rate of inhibition [14]: 4.8%
- Rate of inhibition [22]: 0%
- Rate of inhibition [23]: 9.2%
- Rate of inhibition [24]: 100%
- Rate of inhibition [25]: 0%
- Rate of inhibition [28]: 19.7%

SMILES: Clc1ccc(-c2nnc(-c3ccc(Cl)cc3)nn2)cc1
- Rate of inhibition [1]: 19.4%
- Rate of inhibition [8]: 0%
- Rate of inhibition [11]: 0%
- Rate of inhibition [12]: 0%
- Rate of inhibition [14]: 0%
- Rate of inhibition [22]: 0%
- Rate of inhibition [23]: 29%
- Rate of inhibition [24]: 52.3%
- Rate of inhibition [25]: 16.1%
- Rate of inhibition [28]: 35.1%

SMILES: CC1=NN(C(=O)Nc2cccc([N+](=O)[O-])c2)C(C)=NN1C(=O)Nc1cccc([N+](=O)[O-])c1
- Rate of inhibition [1]: 20.6%
- Rate of inhibition [8]: 0%
- Rate of inhibition [11]: 0.9%
- Rate of inhibition [12]: 0%
- Rate of inhibition [14]: 0%
- Rate of inhibition [22]: 0%
- Rate of inhibition [23]: 38.1%
- Rate of inhibition [24]: 69.8%
- Rate of inhibition [25]: 22.2%
- Rate of inhibition [28]: 58.7%

SMILES: CCOC(=O)c1ccc(NC(=O)N2N=C(C)N(C(=O)Nc3ccc(C(=O)OCC)cc3)N=C2C)cc1
- Rate of inhibition [1]: 0%
- Rate of inhibition [8]: 0%
- Rate of inhibition [11]: 27.3%
- Rate of inhibition [12]: 0%
- Rate of inhibition [14]: 28.8%
- Rate of inhibition [22]: 0%
- Rate of inhibition [23]: 1.6%
- Rate of inhibition [24]: 63.5%
- Rate of inhibition [25]: 0%
- Rate of inhibition [28]: 25.4%

SMILES: CC(=O)N1N=C(c2ccccc2)NN=C1c1ccccc1
- Rate of inhibition [1]: 5.5%
- Rate of inhibition [8]: 0%
- Rate of inhibition [11]: 85.1%
- Rate of inhibition [12]: 0%
- Rate of inhibition [14]: 0%
- Rate of inhibition [22]: 0%
- Rate of inhibition [23]: 6.6%
- Rate of inhibition [24]: 62.7%
- Rate of inhibition [25]: 9.2%
- Rate of inhibition [28]: 10.9%

SMILES: CCCC1=NN(C(=O)OC)C(CCC)N=N1 (stereo not drawn)
- Rate of inhibition [1]: 1.7%
- Rate of inhibition [8]: 0%
- Rate of inhibition [11]: 59.6%
- Rate of inhibition [12]: 0%
- Rate of inhibition [14]: 0%
- Rate of inhibition [22]: 0%
- Rate of inhibition [23]: 4.5%
- Rate of inhibition [24]: 90.4%
- Rate of inhibition [25]: 3.3%
- Rate of inhibition [28]: 17.3%

SMILES: CCCC1=NN(C(=O)OCC)C(CCC)N=N1 (stereo not drawn)
- Rate of inhibition [1]: 5%
- Rate of inhibition [8]: 0%
- Rate of inhibition [11]: 12.5%
- Rate of inhibition [12]: 0%
- Rate of inhibition [14]: 0%
- Rate of inhibition [22]: 0%
- Rate of inhibition [23]: 2.2%
- Rate of inhibition [24]: 35.4%
- Rate of inhibition [25]: 3.6%
- Rate of inhibition [28]: 15%

SMILES: CCCOC(=O)N1C(c2ccccc2)=NN=C(c2ccccc2)N1C(=O)OCCC
- Rate of inhibition [1]: 4.3%
- Rate of inhibition [8]: 0.5%
- Rate of inhibition [11]: 23.4%
- Rate of inhibition [12]: 0%
- Rate of inhibition [14]: 29.8%
- Rate of inhibition [22]: 0%
- Rate of inhibition [23]: 4.5%
- Rate of inhibition [24]: 80.9%
- Rate of inhibition [25]: 2.5%
- Rate of inhibition [28]: 54.8%

SMILES: COC(=O)N1C(c2ccccc2)=NN=C(c2ccccc2)N1C(=O)OC
- Rate of inhibition [1]: 5.2%
- Rate of inhibition [8]: 0%
- Rate of inhibition [11]: 35.5%
- Rate of inhibition [12]: 0%
- Rate of inhibition [14]: 0%
- Rate of inhibition [22]: 0%
- Rate of inhibition [23]: 11.6%
- Rate of inhibition [24]: 50.5%
- Rate of inhibition [25]: 3.3%
- Rate of inhibition [28]: 14.6%

SMILES: CC1=NN(C(=O)Oc2ccccc2)C(C)N=N1 (stereo not drawn)
- Rate of inhibition [1]: 1.2%
- Rate of inhibition [8]: 0%
- Rate of inhibition [11]: 32.1%
- Rate of inhibition [12]: 0%
- Rate of inhibition [14]: 0%
- Rate of inhibition [22]: 0%
- Rate of inhibition [23]: 13.6%
- Rate of inhibition [24]: 85.3%
- Rate of inhibition [25]: 0%
- Rate of inhibition [28]: 27.9%

SMILES: CC1=NN(C(=O)Nc2ccccc2)C(C)=NN1C(=O)Nc1ccccc1
- Rate of inhibition [1]: 87.5%
- Rate of inhibition [8]: 79.4%
- Rate of inhibition [11]: 76.5%
- Rate of inhibition [12]: 60.3%
- Rate of inhibition [14]: 77.9%
- Rate of inhibition [22]: 50%
- Rate of inhibition [23]: 90.6%
- Rate of inhibition [24]: 89.1%
- Rate of inhibition [25]: 81.3%
- Rate of inhibition [28]: 90.6%

SMILES: C1=CN(c2nnc(N3C=CN=CC3)nn2)CC=N1
- Rate of inhibition [1]: 0%
- Rate of inhibition [8]: 0%
- Rate of inhibition [11]: 60.6%
- Rate of inhibition [12]: 0%
- Rate of inhibition [14]: 3.9%
- Rate of inhibition [22]: 0%
- Rate of inhibition [23]: 0%
- Rate of inhibition [24]: 69.9%
- Rate of inhibition [25]: 0%
- Rate of inhibition [28]: 0%
